How the values were obtained:
[1] = biological target: T1, Voltage-gated L-type calcium channel (Rattus norvegicus, UniProt P22002+Q02485+P27732); test: Agonistic potency, mean percentage of increased Ba2+ currents at -20 mV; Range = 200-240%; format: functional
Procedure, shortened: (§1)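 Whole-cell patch clamp on cultured rat insulinoma RINm5F cells at 22 °C. External solution (mM): 125 NaCl, 10 BaCl2, 1 MgCl, 10 HEPES pH 7.3, 300 nM TTX. Internal solution CsCl/TEACl/EGTA-based with ATP and GTP. Held at -60 mV, stepped to -20 mV, returned to -40 mV. Compounds at 3 µM by fast superfusion. Result is % increase of L-type Ba2+ current, after subtracting the current insensitive to 3 µM nifedipine; 5-22 cells.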

Rattus norvegicus [2] = species: Rattus norvegicus; test: Positive inotropic activity on rat papillary muscle electrically stimulated by unipolar square wave pulses; format: functional; settings: Muscle tissue
Procedure, shortened: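 Electrically driven rat papillary muscle, 90 min equilibration. Cumulative curves in half-log steps, each step after a plateau, in the presence of 1 µM propranolol and 0.1 µM prazosin added 15 min beforehand. One curve per tissue. EC50 is the mean of 5-7 determinations.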

Rattus norvegicus [3] = species: Rattus norvegicus; test: Capacity to increase [Ca2+] entry into the vascular smooth muscle was evaluated on rat aorta strips partially depolarized with 10 mM K; format: functional; settings: Muscle tissue
Procedure, shortened: (§2)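 Thoracic aorta cut helically, endothelium removed, three strips per vessel, 0.7 g tension, isotonic recording. Equilibrated 1 h, then depolarized twice with 50 mM KCl at 60 min intervals. Cumulative contraction curves run in 10 mM KCl, protected from light. EC50 is the mean of 5-7 determinations.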

Rattus norvegicus [4] = species: Rattus norvegicus; test: Capacity to increase [Ca2+] entry into the vascular smooth muscle was evaluated on rat aorta strips partially depolarized with 10 mM K+ relative to 50 mM KCl; format: functional, Muscle tissue; procedure, shortened: as §2
Rattus norvegicus [5] = species: Rattus norvegicus; test: Capacity to increase [Ca2+] entry into the vascular smooth muscle was evaluated on rat aorta strips partially depolarized with 10 mM K+ in the presence of 1 uM ODQ.; format: functional; settings: Muscle tissue
Procedure, shortened: (§3)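 Endothelium-denuded rat thoracic aorta strips under 0.7 g tension, precontracted twice with 50 mM KCl. Cumulative contraction curves in 10 mM KCl, in light-protected conditions, with 1 µM ODQ added at least 15 min before the first agonist concentration. EC50 is the mean of 5-7 determinations.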

Rattus norvegicus [6] = species: Rattus norvegicus; test: Capacity to increase [Ca2+] entry into the vascular smooth muscle was evaluated on rat aorta strips partially depolarized with 10 mM K+ relative to 50 mM KCl in the presence of 1 uM ODQ.; format: functional, Muscle tissue; procedure, shortened: as §3
Rattus norvegicus [7] = species: Rattus norvegicus; test: Positive inotropic activity on rat papillary muscle electrically stimulated by unipolar square wave pulses in the presence of 1 uM ODQ.; format: functional; settings: Muscle tissue
Procedure, shortened: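 Electrically stimulated rat papillary muscle with 1 µM propranolol and 0.1 µM prazosin, plus 1 µM ODQ added at least 15 min before the first dose. Cumulative half-log concentration-response curve, one per tissue, after 90 min equilibration. EC50 is the mean of 5-7 determinations.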

[8] = biological target: T1, Voltage-gated L-type calcium channel; test: Effect on L-type [Ca2+] channels of rat RIN-m5F insulinoma cells in 10 mM Ba2+, -60 mV holding potential at 3 uM, -20 mV; format: functional; procedure, shortened: as §1
Rattus norvegicus [9] = species: Rattus norvegicus; test: Capacity to increase [Ca2+] entry into the vascular smooth muscle was evaluated on rat aorta strips partially depolarized with 10 mM K+; No effect; format: functional, Muscle tissue; procedure, shortened: as §2

Agonistic potency [1] [%]	EC50 (Rattus norvegicus [2]) [nM]	EC50 (Rattus norvegicus [3]) [nM]	EC50 (Rattus norvegicus [5]) [nM]	EC50 (Rattus norvegicus [7]) [nM]	Increase [8] [%]	EC50 (Rattus norvegicus [9])	Compound	Max (Rattus norvegicus [4]) [%]	Max (Rattus norvegicus [6]) [%]
< 240	820	57	–	–	–	–	CO/C(O)=C1/C(C)=NC(C)=C([N+](=O)[O-])C1c1ccccc1OCc1nonc1C (stereo unspecified)	85	–
< 240	1200	100	110	1300	–	–	CO/C(O)=C1/C(C)=NC(C)=C([N+](=O)[O-])C1c1ccccc1OCc1no[n+]([O-])c1C (stereo unspecified)	80	83
–	170	18	–	–	320	–	COC(=O)C1=C(C)NC(C)=C([N+](=O)[O-])C1c1ccccc1C(F)(F)F (stereo unspecified)	84	–
< 240	5200	–	210	5000	–	Not Active	CO/C(O)=C1/C(C)=NC(C)=C([N+](=O)[O-])C1c1ccccc1OCc1no[n+]([O-])c1C#N (stereo unspecified)	0	29
< 240	1500	120	–	–	–	–	CO/C(O)=C1/C(C)=NC(C)=C([N+](=O)[O-])C1c1ccccc1OCc1nonc1C#N (stereo unspecified)	62	–

— ChEMBL document CHEMBL1138826, “New 1,4-dihydropyridines endowed with NO-donor and calcium channel agonist properties” (J Med Chem, 2004)
